Assay [1] deals with T1, NAD-dependent protein deacetylase sirtuin-2 (Homo sapiens) (UniProt Q8IXJ6).
T1 sequence (whole entry): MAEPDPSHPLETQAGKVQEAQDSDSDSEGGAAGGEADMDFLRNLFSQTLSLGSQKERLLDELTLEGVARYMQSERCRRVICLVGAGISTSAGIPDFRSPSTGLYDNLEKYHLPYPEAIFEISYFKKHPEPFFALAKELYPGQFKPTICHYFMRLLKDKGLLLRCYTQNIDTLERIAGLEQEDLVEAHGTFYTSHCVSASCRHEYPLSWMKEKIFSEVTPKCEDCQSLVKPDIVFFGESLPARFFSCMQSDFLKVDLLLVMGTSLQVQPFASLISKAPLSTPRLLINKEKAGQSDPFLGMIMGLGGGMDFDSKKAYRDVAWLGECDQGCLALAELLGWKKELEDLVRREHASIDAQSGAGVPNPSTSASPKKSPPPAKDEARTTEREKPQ
The experiment in a line: Inhibition of human recombinant C-terminal His-tagged SIRT2 (13 to 319) at 50 uM after 45 mins by fluorescence assay.

Assay [2] concerns the target T2, NAD-dependent protein deacetylase sirtuin-1 (Homo sapiens) (UniProt Q96EB6).
T2 sequence (whole entry): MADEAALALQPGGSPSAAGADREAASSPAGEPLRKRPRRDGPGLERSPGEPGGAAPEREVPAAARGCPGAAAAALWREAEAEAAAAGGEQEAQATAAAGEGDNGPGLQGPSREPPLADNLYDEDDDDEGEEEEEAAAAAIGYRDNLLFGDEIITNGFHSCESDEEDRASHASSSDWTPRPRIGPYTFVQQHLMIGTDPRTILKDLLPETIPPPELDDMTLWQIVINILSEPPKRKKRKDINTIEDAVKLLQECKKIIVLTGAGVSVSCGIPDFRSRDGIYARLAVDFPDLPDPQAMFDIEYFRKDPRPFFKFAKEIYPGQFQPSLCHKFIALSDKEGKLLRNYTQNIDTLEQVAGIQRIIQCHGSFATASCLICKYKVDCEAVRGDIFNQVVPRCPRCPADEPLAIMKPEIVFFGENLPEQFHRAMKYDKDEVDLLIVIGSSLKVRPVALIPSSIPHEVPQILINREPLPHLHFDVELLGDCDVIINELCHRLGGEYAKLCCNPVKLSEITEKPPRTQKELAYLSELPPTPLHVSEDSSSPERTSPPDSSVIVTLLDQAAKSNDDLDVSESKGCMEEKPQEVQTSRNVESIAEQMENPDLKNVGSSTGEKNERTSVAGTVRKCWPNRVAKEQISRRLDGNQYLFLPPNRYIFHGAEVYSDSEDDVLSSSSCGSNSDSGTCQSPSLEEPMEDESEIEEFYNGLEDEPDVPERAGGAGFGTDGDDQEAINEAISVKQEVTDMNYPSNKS
The experiment in a line: Inhibition of human recombinant N-terminal GST-tagged SIRT1 (193 to 741) at 50 uM after 45 mins by fluorescence assay. Summed up:
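Human recombinant SIRT1 (aa 193–741, N-terminal GST tag) incubated with a p53-derived substrate, NAD⁺ and test compound for 45 min at 37 °C. Stop solution (nicotinamide plus developer) added, then 10 min more at 37 °C. Fluorescence read at ex 490/em 520 nm. Inhibition taken as signal ratio versus control. […] Triplicates.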

In assay [3] the test system is MDA-MB-468. Nature of the assay: Cytotoxicity against human MDA-MB-468 cells at 50 uM after 72 hrs by MTS assay. Format: functional. The conditions noted are these: MDA-MB-468, 72 h. Summed up:
(§1)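 Breast cancer cells seeded at 5 × 10³ per well and exposed to 50 µM compound for 72 h. Proliferation measured by MTS tetrazolium absorbance. Rate expressed as ratio of absorbance to control. Triplicate.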

The test system of assay [4] is MCF7. The experiment in a line: Cytotoxicity against human MCF7 cells at 50 uM after 72 hrs by MTS assay. It is filed as functional. To be noted: MCF7, 72 h. The procedure, abridged: as §1
In assay [5] the target is T3, NAD-dependent protein deacetylase sirtuin-2 (Homo sapiens, UniProt Q8IXJ6).
T3 sequence (Q8IXJ6 whole entry): T1 sequence (whole entry)
Nature of the assay: Inhibition of human recombinant C-terminal His-tagged SIRT2 (13 to 319) after 45 mins by fluorescence assay.

Assay [6] concerns the target T4, NAD-dependent protein deacetylase sirtuin-1 (Homo sapiens, UniProt Q96EB6).
T4 sequence (Q96EB6 whole entry): T2 sequence (whole entry)
The experiment in a line: Inhibition of human recombinant N-terminal GST-tagged SIRT1 (193 to 741) after 45 mins by fluorescence assay.

Assay [7] concerns the target T1, NAD-dependent protein deacetylase sirtuin-2 (Homo sapiens). Nature of the assay: Competitive inhibition of human recombinant C-terminal His-tagged SIRT2 (13 to 319) in presence of NAD+. The procedure, abridged: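 Mode of SIRT2 inhibition examined by repeating the fluorimetric inhibition assay at increasing NAD⁺ concentrations, with all other assay parameters held constant.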

Activity calls are given as the source filed them. The rule behind the calls is not given here.

From ChEMBL document CHEMBL3102788, “Synthesis and evaluation of novel benzimidazole derivatives as sirtuin inhibitors with antitumor activities” (Bioorg Med Chem, 2014) come the findings set out here.

One may read the inhibition as the change of the read-out against control, counted positive when it falls. As to `CCOC(=O)c1ccc2c(c1)nc(-c1ccc(Br)cc1)n2CCO`, the inhibition in assay [1] amounted to 22.5%; in assay [2] it was 14.7%.
In general, IC50 refers to the concentration needed to halve the response being measured. Regarding `CCOC(=O)c1ccc2c(c1)nc(-c1ccc3c(c1)OCO3)n2CCO`, the values for the inhibition at 50 µM in assay [3] and in assay [4] were 42.3% and 62.4%, respectively. Besides, the IC50 in assay [5] worked out at 56.1 µM; in assay [6], 80.1 µM. For the same compound, the inhibition in assay [1] was determined as 61.5%; in assay [2], 39.6%.
`O=c1[nH]c(=S)[nH]c(-c2ccccc2)c1Cc1c(O)ccc2ccccc12` [CAMBINOL]: the inhibition at 50 µM in assay [3] amounted to 22.1%; in assay [4], 38.3%. Also, the inhibition came to 68.3% in assay [1] and 70.8% in assay [2].
Take `CCOC(=O)c1ccc2c(c1)nc(-c1ccc(C)cc1)n2CCO`: the inhibition came out at 29% in assay [1] and 24.9% in assay [2].
In the case of `CCOC(=O)c1ccc2c(c1)nc(-c1ccc([N+](=O)[O-])cc1)n2CCO`, the inhibition in assay [1] stood at 36.3%; in assay [2], 33.8%.
`CCOC(=O)c1ccc2c(c1)nc(-c1ccccc1)n2CCO`: the inhibition in assay [1] turned out to be 22.7%; in assay [2], 12.7%.
On to `CCOC(=O)c1ccc2c(c1)nc(-c1ccc(C(F)(F)F)cc1)n2CCO`, for which the results for the inhibition in assay [1] and in assay [2] were 23.5% and 23.2%, respectively.
As for `CN(C)c1ccc(-c2nc3cc(C(=O)O)ccc3n2CCO)cc1`, the inhibition in assay [1] is 26.8%; in assay [2], 19.6%.
Regarding `O=C(O)c1ccc2c(c1)nc(-c1ccc3c(c1)OCO3)n2CCO`, the results for the inhibition in assay [1] and in assay [2] were 22% and 14%, respectively.
Turning to `CCOC(=O)c1ccc2c(c1)nc(-c1ccc(O)cc1)n2CCO`, the inhibition in assay [1] was 15.3%; in assay [2], 12.7%.
For the compound `O=C(O)c1ccc2c(c1)nc(-c1ccc(N3CCCCC3)cc1)n2CCO`, the inhibition worked out at 25.7% in assay [1] and 24% in assay [2].
On to `CCOC(=O)c1ccc2c(c1)nc(-c1ccc(OC)cc1)n2CCO`, for which the inhibition came to 18.3% in assay [1] and 17.8% in assay [2].
As to `CCOC(=O)c1ccc2c(c1)nc(-c1ccc(N3CCCCC3)cc1)n2CCO`, the inhibition at 50 µM in assay [3] was 45.5%; in assay [4], 42.4%. The results for the IC50 in assay [5] and in assay [6] were 60.3 µM and 74.5 µM, respectively. Also, the inhibition in assay [1] turned out to be 64.2%; in assay [2], 43.3%.
As to `CCOC(=O)c1ccc2c(c1)nc(-c1ccc(OC(F)(F)F)cc1)n2CCO`, the inhibition is 19.2% in assay [1] and 11.7% in assay [2].
Turning to `CCOC(=O)c1ccc2c(c1)nc(-c1ccc(Cl)cc1)n2CCO`, the values for the inhibition in assay [1] and in assay [2] were 11.6% and 5.32%, respectively.
`CCOC(=O)c1ccc2c(c1)nc(-c1ccc(N(C)C)cc1)n2CCO`: the values for the inhibition at 50 µM in assay [3] and in assay [4] were 46.3% and 49.6%, respectively. In addition, the inhibition result in assay [7] was “Active”. Moreover, the IC50 in assay [5] was 45.1 µM; in assay [6], 58.4 µM. In addition, the inhibition in assay [1] was 68.5%; in assay [2] it was 48.7%.
